This note sets out measurements from ChEMBL document CHEMBL3804829, “Two New Faces of Amifostine: Protector from DNA Damage in Normal Cells and Inhibitor of DNA Repair in Cancer Cells” (J Med Chem, 2016).

The structures appear in SMILES notation. The source made the active and inactive calls.

The subject of series [1] is MCF7. The series can be described thus: Reduction of DNA DSB repair in gamma irradiated human MCF7 cells at 4 mM preincubated for 15 mins followed by gamma irradiation measured after 60 to 120 mins by neutral comet assay. The class given is functional, cell-based.
Series [2] deals with NHDF. The series can be described thus: Protection against DNA damage in gamma irradiated human NHDF assessed as decrease in median number of gammaH2AX/53BP1 foci per nucleus at 4 mM preincubated for 15 mins followed by gamma irradiation measured after 5 mins by confocal fluorescence microscopic analysis relative to control. The class given is functional. Set-up: scale not given: the % may be the effect or the level left. Put shortly: (§1)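 NHDF fibroblasts or MCF7 cells, with or without 4 mM amifostine added 15 min before 1 Gy γ-irradiation. Sampled at 5, 60 and 120 min post-irradiation and fixed in paraformaldehyde to keep nuclei 3D-intact. γH2AX and 53BP1 were immunodetected and imaged by high-resolution confocal microscopy. A DSB was scored only as a γH2AX focus colocalizing with 53BP1 above a minimum size set for each time point. Read-out: median foci per nucleus.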

The subject of series [3] is MCF7. Kind of series: Induction of DNA damage in gamma irradiated human MCF7 cells assessed as median number of […]/53BP1 foci per nucleus at 4 mM preincubated for 15 mins followed by gamma irradiation measured after 60 mins by confocal fluorescence microscopic analysis relative to control.
The test system of series [4] is NHDF. The series can be described thus: Protection against DNA damage in gamma irradiated human NHDF assessed as decrease in median number of gammaH2AX/53BP1 foci per nucleus at 4 mM preincubated for 15 mins followed by gamma irradiation measured after 60 mins by confocal fluorescence microscopic analysis relative to control. Type of series: functional. Further details: scale not given: the % may be the effect or the level left. Put shortly:
as §1

A short description of series [5]: Prodrug conversion in human NHDF cells assessed as ALP-mediated WR-1065 formation at 4 mM after 20 to 75 mins by LC-MS/MS analysis. Particulars: 4000 µM. Type of series: ADME, cell-based.
Series [6] is described as follows: Prodrug conversion in human MCF7 cell supernatants assessed as ALP-mediated WR-1065 formation at 4 mM after 20 to 75 mins by LC-MS/MS analysis. The class given is ADME, cell-based. To be noted: mcf7, 4000 µM.
Series [7] deals with MCF7. Kind of series: Reduction of DNA DSB repair in gamma irradiated human MCF7 cells assessed as median number of […]/53BP1 foci per nucleus at 4 mM preincubated for 15 mins followed by gamma irradiation measured after 60 mins by confocal fluorescence microscopic analysis relative to control. The class given is functional. Further details: scale not given: the % may be the effect or the level left. Put shortly: as §1

Series [8] relates to NHDF. The series can be described thus: Induction of DNA DSB repair in gamma irradiated human NHDF assessed as median number of […]/53BP1 foci per nucleus preincubated for 15 mins followed by gamma irradiation measured after 120 mins by confocal fluorescence microscopic analysis relative to control. Type of series: functional, cell-based. Put shortly: as §1
Series [9] has as its system NHDF. Kind of series: Induction of DNA DSB repair in gamma irradiated human NHDF assessed as decrease in median number of […]/53BP1 foci per nucleus at 4 mM preincubated for 15 mins followed by gamma irradiation measured after 60 mins by confocal fluorescence microscopic analysis relative to 5 mins postirradiation. The class given is functional. Set-up: scale not given: the % may be the effect or the level left. Put shortly:
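NHDF fibroblasts, with or without 4 mM amifostine 15 min before 1 Gy γ-rays, fixed in paraformaldehyde (3D-preserved). γH2AX foci colocalizing with 53BP1 and above a size threshold set per time point were counted by high-resolution confocal microscopy. Repair efficiency was taken as the median DSBs per nucleus at 5 min minus that at 60 min post-irradiation.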

Series [10] has as its system NHDF. Kind of series: Protection against DNA damage in gamma irradiated human NHDF assessed as decrease in double strand breakage of DNA at 4 mM preincubated for 15 mins followed by gamma irradiation measured after 5 mins by neutral comet assay. The class given is functional, cell-based.
The nature of series [11]: Prodrug conversion in human MCF7 cells assessed as ALP-mediated WR-1065 formation at 4 mM after 20 to 75 mins by LC-MS/MS analysis. Type of series: ADME, cell-based. To be noted: mcf7, 4000 µM.
Series [12] has as its system MCF7. The series can be described thus: Induction of DNA damage in gamma irradiated human MCF7 cells assessed as increase in median number of […]/53BP1 foci per nucleus at 4 mM preincubated for 15 mins followed by gamma irradiation measured after 60 to 120 mins by confocal fluorescence microscopic analysis. The class given is functional, cell-based. Put shortly: as §1

Series [13] in a line: Ratio of prodrug conversion in human NHDF assessed as ALP-mediated WR-1065 formation at 75 mins to prodrug conversion in human MCF7 cells assessed as ALP-mediated WR-1065 formation at 75 mins. Type of series: ADME, cell-based. To be noted: mcf7, 1.25 h.
Series [14] has as its system NHDF. The series can be described thus: Induction of DNA DSB repair in gamma irradiated human NHDF at 4 mM preincubated for 15 mins followed by gamma irradiation measured after 60 to 120 mins by neutral comet assay. The class given is functional, cell-based.
Series [15] in a line: Ratio of prodrug conversion in human NHDF assessed as ALP-mediated WR-1065 formation at 20 mins to prodrug conversion in human MCF7 cells assessed as ALP-mediated WR-1065 formation at 20 mins. Particulars: mcf7, 20 min. The class given is ADME, cell-based.
Series [16] can be described thus: Ratio of prodrug conversion in human NHDF supernatants assessed as ALP-mediated WR-1065 formation at 20 mins to prodrug conversion in human MCF7 cell supernatants assessed as ALP-mediated WR-1065 formation at 20 mins. The class given is ADME, cell-based. To be noted: mcf7, 20 min.
Series [17] in a line: Ratio of prodrug conversion in human NHDF supernatants assessed as ALP-mediated WR-1065 formation at 75 mins to prodrug conversion in human MCF7 cell supernatants assessed as ALP-mediated WR-1065 formation at 75 mins. The class given is ADME, cell-based. To be noted: mcf7, 1.25 h.
For series [18], the system named is MCF7. The series can be described thus: Decrease in median number of […]/53BP1 foci per nucleus in gamma irradiated human MCF7 cells at 4 mM preincubated for 15 mins followed by gamma irradiation measured after 5 mins by confocal fluorescence microscopic analysis relative to control. The class given is functional. Further details: scale not given: the % may be the effect or the level left. Put shortly:
(§2)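 Cells received 4 mM drug 15 min before 1 Gy γ-irradiation and were sampled at 5, 60 and 120 min post-irradiation. They were fixed in paraformaldehyde to keep nuclei in 3D and immunostained for γH2AX and 53BP1. Imaging used high-resolution confocal microscopy. A DSB was scored only where a γH2AX focus colocalized with 53BP1 and met a minimum size set separately for each time point. The read-out was median foci per nucleus against untreated irradiated cells.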

The subject of series [19] is MCF7. Kind of series: Induction of DNA damage in gamma irradiated human MCF7 cells assessed as increase in double strand breakage of DNA at 4 mM preincubated for 15 mins followed by gamma irradiation measured after 5 mins by neutral comet assay. The class given is functional, cell-based.
Series [20] relates to NHDF. Kind of series: Drug uptake in human NHDF at 4 mM after 20 to 75 mins by LC-MS/MS analysis. The class given is ADME, cell-based. Particulars: 4000 µM.
Series [21] relates to MCF7. The series can be described thus: Drug uptake in human MCF7 cells at 4 mM after 20 to 75 mins by LC-MS/MS analysis. To be noted: mcf7, 4000 µM. The class given is ADME, cell-based.
Series [22] relates to MCF7. Kind of series: Decrease in median number of […]/53BP1 foci per nucleus in gamma irradiated human MCF7 cells at 4 mM preincubated for 15 mins followed by gamma irradiation measured after 60 mins by confocal fluorescence microscopic analysis relative to control. Set-up: scale not given: the % may be the effect or the level left. The class given is functional. Put shortly:
as §2

Series [23] deals with NHDF. The series can be described thus: Induction of DNA DSB repair in gamma irradiated human NHDF assessed as median number of […]/53BP1 foci per nucleus at 4 mM preincubated for 15 mins followed by gamma irradiation measured after 60 mins by confocal fluorescence microscopic analysis relative to control. Type of series: functional. Put shortly:
as §2

On to `NCCCNCCSP(=O)(O)O` [AMIFOSTINE], for which the outcome in [1], in series [8], in series [10], in [12] and in series [14] was Active. Also, the Activity in [2] is reported as 75.8%; in [3], 137.5%; in [4] it was 61.9%; in series [7] it was 20.7%; in [9], 10%. Further, the Drug metabolism result in series [5], in [6] and in series [11] was “metabolite_detected” throughout. The Ratio in series [13] was found to be 1.47; in [15] it was 2.56; in [16], 1.62; in [17], 2.17.

As for `NCCCNCCS` [WR-1065], the Activity in series [18] was determined as 75%; in series [2] it was 65.2%; in [4], 50%; in series [22] it was 82.9%; in series [23], 17.7%. Moreover, the result in series [1], in [10] and in series [14] was Active. For the same molecule, the outcome in [19] was inactive. Further, the Drug uptake in [20] and in series [21] was greater than 90% throughout.
